Screens: PubChem BioAssay, several laboratories
NF-kB neuron act = NF-kB expression increase, human neuronal cells. NF-kB reporter expression; hits give high values. fold change at 12.5 µM. 190,000 compounds, 1.6% hits. AID 1239; in the data active = fold change above about 3.3
STAT1 inh = STAT1 signaling inhibition. 200,000 compounds, 0.35% hits. NIH 3T3 STAT1-luciferase reporter, IFN-gamma, luminescence. inhibition, % at 5.5 µM;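 active = inhibition above a set limit, the mean inhibition across all tested compounds plus 3 SD, cut at about 34% in these data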;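 note: 0% = IFN-gamma with DMSO and 100% = IFN-gamma with 300 µM nifuroxazide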
Pf gametocyte = P. falciparum stage V gametocyte viability inhibition; P. falciparum stage V gametocytes, ATP luminescence, 24 h; inhibition, % at 10.9 µM; 150,000 compounds, 0.065% hits; AID 743093;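 active = inhibition above the mean plus 3 SD of compounds within the control limits, set per campaign, cut at about 38% in these data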;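 note: 0% = DMSO wells and 100% = medium only without gametocytes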
APP 5'UTR act = APP 5'UTR luciferase reporter activation; AID 1276; 190,000 compounds, 1% hits; SH-SY5Y APP 5'UTR luciferase reporter, luminescence; zero percent = DMSO vehicle wells; activation, % at 2 µM;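 active = activation above a set limit, based on mean plus 3 SD of controls, cut at about 140% in these data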
STAT3 activator = STAT3 signaling activation. U3A cells, IL-6 STAT3-luciferase reporter, luminescence; 100% = signal with IL-6 EC80 alone. activation (% of control), % at 5.6 µM. 190,000 compounds, 0.91% hits. AID 871;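 active = activation above the screen-wide mean of compound activation plus 3 SD, cut at about 130% in these data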;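 note: 0% = background luminescence of wells with medium and substrate only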
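Test system: Human STAT1-deficient U3A cells with stable STAT3-luciferase reporter | Also added: Interleukin-6, 33 ng/mL | Timing: Compound pre-incubation 1 h before IL-6, then 6 h stimulation at 37 °C | Technique: Luciferase reporter luminescence | Read-out: Percent of IL-6-only median luminescence | Benchmarks: IL-6-only wells as 100% reference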
STAT1 act = increases IFN-gamma driven STAT1 reporter signal | AID 932 | activation (% of control), % at 5.5 µM | 200,000 compounds, 2.6% hits | NIH 3T3 STAT1-luciferase reporter, luminescence; 100% = IFN-gamma alone, no compound;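 active = activation above the screen-wide mean activation plus 3 SD, cut at about 130% in these data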;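 note: raw ratio to IFN-gamma control signal so 100% means no change and 0% no light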
* hit, by the source's call. The list is not random: actives were taken first. Their share in the collection is about 3.9%.

For CN(C)Cc1c(-c2ccc(Cl)cc2)nc2ccccn12 the results were NF-kB neuron act 2.9, STAT1 inh -48, APP 5'UTR act 65, STAT3 activator 97 and STAT1 act 141*.
Screening O=C(O/N=C1/CCCc2occc21)c1ccc(F)cc1 returned NF-kB neuron act 1.4, STAT1 inh -15, Pf gametocyte 5, APP 5'UTR act -19, STAT3 activator 97 and STAT1 act 114.
Screening O=C(NCCOc1ccccc1F)c1cc(F)c(F)cc1Cl returned NF-kB neuron act 3.2, STAT1 inh -33, Pf gametocyte -3, APP 5'UTR act 124, STAT3 activator 84 and STAT1 act 134*.
For O=C1OC(c2ccc(Br)cc2)=N/C1=C\N1CCCCC1 the results were NF-kB neuron act 2, STAT1 inh -41, APP 5'UTR act 6, STAT3 activator 99 and STAT1 act 138*.
`Brc1ccc(-c2ccc(/C=N/Nc3nc4ccccc4[nH]3)o2)cc1` gave NF-kB neuron act 1.7, STAT1 inh -42, Pf gametocyte -6, APP 5'UTR act 85, STAT3 activator 112 and STAT1 act 138*.
Screening O=C(CCN1C(=O)c2cccc3cccc(c23)C1=O)N1CCOCC1 returned NF-kB neuron act 2, STAT1 inh -33, Pf gametocyte -21, APP 5'UTR act 33, STAT3 activator 87 and STAT1 act 129*.
c1ccc(-c2c3ccccc3nc3[nH]c4ccccc4c23)cc1 was read as NF-kB neuron act 0.94, STAT1 inh 5, APP 5'UTR act 1, STAT3 activator 103 and STAT1 act 95.
For COc1ccc(C2C(C(=O)c3ccco3)=C(O)C(=O)N2c2nnc(C)s2)cc1 (stereo not given) the results were NF-kB neuron act 1.1, STAT1 inh 1, Pf gametocyte 5, APP 5'UTR act 33, STAT3 activator 99 and STAT1 act 99.
Screening N#Cc1ccccc1NC(=O)CNc1ccccc1N1CCCCC1 returned NF-kB neuron act 0.82, STAT1 inh 6, Pf gametocyte 1, APP 5'UTR act -2, STAT3 activator 135* and STAT1 act 95.
Screening CCCC(C)NC(=O)Cc1ccccc1[N+](=O)[O-] (stereo not given) returned NF-kB neuron act 1.1, STAT1 inh 4, Pf gametocyte 8, APP 5'UTR act 11, STAT3 activator 126 and STAT1 act 96.
CC(O)C(O)C(O)C(O)/C=N/NC(=O)c1ccccc1 (stereo not given) was read as NF-kB neuron act 1.1, STAT1 inh -32, APP 5'UTR act 56, STAT3 activator 106 and STAT1 act 129*.
c1ccc(-n2ncc3c(NCC4CCCO4)ncnc32)cc1 (stereo not given) was read as NF-kB neuron act 2.2, STAT1 inh -32, APP 5'UTR act 60, STAT3 activator 105 and STAT1 act 129*.
For CNc1cnn(-c2ccc(C)cc2)c(=O)c1Sc1ccc(C)cc1 the results were NF-kB neuron act 0.9, STAT1 inh -2, Pf gametocyte 13, APP 5'UTR act 7, STAT3 activator 106 and STAT1 act 102.
Screening NC(=O)c1ccccc1N/C=C/C(=O)c1cccs1 returned NF-kB neuron act 5.4*, STAT1 inh -42, STAT3 activator 78 and STAT1 act 138*.
`CC(=O)Nc1ccc(C2=CC(=O)C[C@H](c3ccc4c(c3)OCO4)C2)cc1` gave Pf gametocyte -13.
Screening Cc1[nH]nc2c1C(c1cccs1)C1=C(CC(C)(C)CC1=O)N2 (stereo not given) returned NF-kB neuron act 0.77, STAT1 inh 11, Pf gametocyte 4, APP 5'UTR act 9, STAT3 activator 85 and STAT1 act 89.
`CN(CCOc1ccc(-c2ccn(S(=O)(=O)c3cccc4ccccc34)n2)cc1)c1ccccn1` gave NF-kB neuron act 1.1, STAT1 inh -4, Pf gametocyte 13, APP 5'UTR act -1, STAT3 activator 93 and STAT1 act 104.
`O=C(Nc1nc2c(s1)CCCC2)c1cccnc1` gave NF-kB neuron act 4*, STAT1 inh -40, APP 5'UTR act 125, STAT3 activator 97 and STAT1 act 139*.
Cc1ccc(N/C=C2\CCCCC2=O)nc1 was read as NF-kB neuron act 1.8, STAT1 inh -38, Pf gametocyte -8, APP 5'UTR act 6, STAT3 activator 95 and STAT1 act 135*.
Cc1cc(C)n(CC(=O)c2cccc(N)c2)n1 was read as NF-kB neuron act 1.1, STAT1 inh 1, Pf gametocyte -5, APP 5'UTR act 11, STAT3 activator 104 and STAT1 act 96.
For Cc1cc(C)n2ncc(C(=O)NCc3ccc(Cl)cc3)c2n1 the results were NF-kB neuron act 0.89, STAT1 inh -4, APP 5'UTR act 4, STAT3 activator 97 and STAT1 act 104.
Oc1ccccc1CNc1ccc(Br)cn1 was read as NF-kB neuron act 5.4*, STAT1 inh -13, APP 5'UTR act 71, STAT3 activator 95 and STAT1 act 112.
For CC1CCCCC1NC(=O)/C=C/c1nc2ccccc2s1 (stereo not given) the results were NF-kB neuron act 2, STAT1 inh -17, Pf gametocyte 0, APP 5'UTR act -16, STAT3 activator 100 and STAT1 act 117.
Cc1ccc(-n2[nH]c(=O)c(-c3ccccn3)c2C)cc1 was read as NF-kB neuron act 0.97, STAT1 inh 76*, APP 5'UTR act 3, STAT3 activator 25 and STAT1 act 30.
COc1ccccc1N1C(=O)c2cccc3c(C(=O)O)ccc(c23)C1=O was read as NF-kB neuron act 1.2, STAT1 inh 11, Pf gametocyte 10, APP 5'UTR act -5, STAT3 activator 100 and STAT1 act 90.
For COc1ccc2nc(NNC(=O)C3COc4ccccc4O3)sc2c1 (stereo not given) the results were NF-kB neuron act 1, STAT1 inh 1, APP 5'UTR act -6, STAT3 activator 132 and STAT1 act 100.
Screening Cc1cc2c(c(CO)c1CCO)C(=O)[C@@H](C)[C@@H]2O returned Pf gametocyte 16.
For COc1c(/C=N/NC(=O)c2ccncc2)c(CCN(C)C(C)=O)cc2c1OCO2 the results were Pf gametocyte -16.
For Cc1ccc(N=Cc2nc(-c3ccco3)oc2O)cc1 the results were NF-kB neuron act 3.5*, STAT1 inh -44, Pf gametocyte -4, APP 5'UTR act 75, STAT3 activator 98 and STAT1 act 141*.
Cc1ccc(S(=O)(=O)NCc2ccccc2)s1 was read as Pf gametocyte 18.
`Cc1cccc(C2(c3cccc(C)c3)CC2C(=O)Nc2ccc([N+](=O)[O-])cc2O)c1` (stereo not given) gave NF-kB neuron act 0.38, STAT1 inh -1, Pf gametocyte 13, APP 5'UTR act -15, STAT3 activator 101 and STAT1 act 101.
CCCn1nnc(NC(=O)c2ccc(Cl)cc2Cl)n1 was read as NF-kB neuron act 2, STAT1 inh -33, APP 5'UTR act 58, STAT3 activator 119 and STAT1 act 131*.
O=c1nc2c(-c3ccccc3F)n[nH]n2c2ccccc12 was read as NF-kB neuron act 1.7, STAT1 inh -37, APP 5'UTR act 5, STAT3 activator 123 and STAT1 act 134*.
`Cn1c(-c2ccc(F)cc2)cnc1SCC(=O)N1CCCCC1` gave NF-kB neuron act 3.9*, STAT1 inh -42, APP 5'UTR act 123, STAT3 activator 72 and STAT1 act 138*.
`Cc1ccsc1/C=N/NS(=O)(=O)c1ccc([N+](=O)[O-])cc1` gave NF-kB neuron act 1, STAT1 inh -10, Pf gametocyte 20, APP 5'UTR act -3, STAT3 activator 101 and STAT1 act 109.
